From ChEMBL document CHEMBL1124485, “6-Alkyl-N,N-disubstituted-2-pyridinamines as anticonvulsant agents” (1989) come the findings set out here.

What all share (type): functional
Test [1] deals with Mus musculus. Kind of test: Lowest dose level at which mice fell off inverted screen during testing 120 min after intraperitoneal dosage. The gist of the method:
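Male Swiss-Webster mice (22-32 g), N = 5 per dose, given 10, 30, 100, 300 mg/kg ip. Tested 120 min after dosing on an inverted wire mesh screen. Value is the lowest dose level at which two or more mice fell off.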

For test [2], the system named is Mus musculus. Kind of test: Minimum effective dose at which mice were protected against tonic-extension produced by maximal electroshock during testing 120 min after intraperitoneal dosage. The settings on record: ip, 2 h, read-out: MED. The gist of the method: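 Male Swiss-Webster mice (22-32 g), N = 5 per dose; dosed ip at 10, 30, 100, 300 mg/kg. Tested 120 min after dosing for protection against tonic extension from maximal electroshock. Value is the dose level at which two or more mice were protected.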

Test [3] deals with Mus musculus. Description: Effective dose required to inhibit ataxia after intraperitoneal administration in experiment 1. As to conditions: ip. Summed up: (§1)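 Ataxia in mice after ip dosing: in-house, falling from an inverted wire mesh screen (Swiss-Webster mice); in NINCDS studies, falling from a rotating rod (CF-1 mice, 30% polyethylene glycol vehicle). ED50 was obtained by quantal probit analysis.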

Test [4] relates to Mus musculus. Kind of test: Effective dose against convulsions induced by clonic pentylenetetrazole after intraperitoneal administration in experiment 2. As to conditions: ip. Summed up: (§2)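 Male CF-1 mice (25-35 g) dosed ip. Pentylenetetrazol 85 mg/kg in 0.9% NaCl was given sc at the dorsal neck, and mice were observed 30 min. An anticonvulsant effect was prevention of all clonic seizures (≥5 s forelimb clonus). ED50 was obtained by quantal probit analysis; NINCDS testing used 30% polyethylene glycol vehicle.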

In test [5] the test system is Mus musculus. Description: Effective dose against convulsions induced by maximal electroshock (MES) after intraperitoneal administration in experiment 1. The settings on record: ip. Summed up: (§3)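 Mice dosed ip and challenged by maximal electroshock, scoring protection from seizures; N = 10 mice per time-course point. ED50 was obtained by quantal probit analysis. Swiss-Webster mice were used in-house; CF-1 mice were used in NINCDS testing, where drug was in 30% polyethylene glycol at 10 mL/kg.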

Test [6] has as its system Mus musculus. Kind of test: Effective dose required to inhibit ataxia after intraperitoneal administration in experiment 2. The settings on record: ip. The gist of the method: as §1
Test [7] relates to Mus musculus. Kind of test: Effective dose required for the inhibition of spontaneous locomotion after intraperitoneal administration in experiment 1. As to conditions: ip.
Test [8] in a line: Protective index, ratio of ED50 ataxia and ED50 MES. Summed up:
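Protective index is the ratio of the ataxia ED50 to the maximal electroshock ED50. Both were ip in mice and derived by quantal probit analysis.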

Test [9] deals with Mus musculus. Kind of test: Effective dose against convulsions induced by maximal electroshock (MES) after intraperitoneal administration in experiment 2. The settings on record: ip. Summed up: as §3
For test [10], the system named is Mus musculus. Kind of test: Effective dose against convulsions induced by clonic pentylenetetrazole after intraperitoneal administration in experiment 1. As to conditions: ip. The gist of the method:
as §2

“And” between values parts separate entries of the source, which are not always exact repeats. Equal entries are not always repeated.

`CCCc1cccc(N2CCNCC2)n1.Cl`: the MTC with Mus musculus [1] turned out to be 3 mg/kg. The minimal effective dose in the test with Mus musculus [2] came to 10 mg/kg.
Compound `CCCCCCCCCCc1cccc(N2CCNCC2)n1` displayed an MTC in the test with Mus musculus [1] of 100 mg/kg. Besides, the minimal effective dose in the test on Mus musculus [2] came out at 30 mg/kg.
Broadly, the ED50 is the dose at which the effect has come halfway, by size or by number of responders. The low end stands for an effect at a small dose, the high end for a need for a large dose. Regarding `O=C1NC(=O)C(c2ccccc2)(c2ccccc2)N1` [PHENYTOIN], the median effective dose (ED50) is 82 mg/kg with Mus musculus [3]; above 100 mg/kg in the test on Mus musculus [4]; 8 mg/kg in the test on Mus musculus [5]; 65 mg/kg in the test with Mus musculus [6]; above 65 mg/kg with Mus musculus [7].
For `Cl.c1cc(CC2CCCCC2)nc(N2CCNCC2)c1`, the MTC with Mus musculus [1] is 100 mg/kg. The minimal effective dose with Mus musculus [2] was found to be 100 mg/kg.
Consider `CCCCCCCCCc1cccc(N2CCNCC2)n1`, for which the ED50 in the test on Mus musculus [3] was 30 mg/kg; with Mus musculus [4] it was above 100 mg/kg; in the test on Mus musculus [5] it was 5.6 mg/kg; in the test on Mus musculus [6] it was 42 mg/kg; in the test with Mus musculus [9], 7.8 mg/kg; in the test with Mus musculus [7], 26 mg/kg. The compound also returned an MTC in the test on Mus musculus [1] of 30 mg/kg. For the same compound, the minimal effective dose in the test on Mus musculus [2] stood at 10 mg/kg. The Ratio in test [8] turned out to be 5.4.
In the test with Mus musculus [1], `CCCCCCCc1cccc(N2CCCCC2)n1` came in with an MTC above 300 mg/kg. In the test with Mus musculus [2], the minimal effective dose was above 300 mg/kg.
The like results for `CCCCCCCc1cccc(N2CCN(C)CC2)n1.Cl` were, in that order, 300 mg/kg and 30 mg/kg.
The like results for `CCCCc1cccc(N2CCNCC2)n1` were, in that order, 10 mg/kg and 30 mg/kg.
Consider `CCCCCCCc1cccc(N2CCNCC2)n1`, for which the ED50 in the test with Mus musculus [3] came to 45 mg/kg; with Mus musculus [4] it was 21 mg/kg; with Mus musculus [5] it was 8.8 mg/kg; in the test with Mus musculus [6], 29 mg/kg; in the test with Mus musculus [9], 6.4 mg/kg; with Mus musculus [7] it was 13 mg/kg. In the test on Mus musculus [1], this compound came in with an MTC of 100 mg/kg. For the same compound, the minimal effective dose in the test with Mus musculus [2] is 10 mg/kg. In addition, in test [8], the Ratio was 5.1 and 4.5.
`CCCCCCCc1cccc(N2CCCNCC2)n1` returned an MTC with Mus musculus [1] of 100 mg/kg. Also, the minimal effective dose in the test on Mus musculus [2] stood at 30 mg/kg.
The corresponding values for `CCCCCCCCc1cccc(N2CCNCC2)n1` are 30 mg/kg and 10 mg/kg.
The corresponding values for `c1ccc(CCc2cccc(N3CCNCC3)n2)cc1` are 100 mg/kg and above 300 mg/kg.
The like results for `CCCCCCC(CCCCCC)c1cccc(N2CCNCC2)n1` were, in that order, 100 mg/kg and above 300 mg/kg.
In turn, `CCCCCCCc1ccnc(N2CCNCC2)c1` came in with an MTC in the test with Mus musculus [1] of 100 mg/kg. In addition, in the test on Mus musculus [2], the minimal effective dose worked out at 30 mg/kg.
Compound `Cc1cccc(N2CCNCC2)n1.Cl.Cl` had an MTC in the test on Mus musculus [1] of 30 mg/kg. The minimal effective dose in the test on Mus musculus [2] was above 300 mg/kg.
The like results for `CCCCCCCc1cccc(N2CCOCC2)n1` were, in that order, above 300 mg/kg and 300 mg/kg.
Regarding `NC(=O)N1c2ccccc2C=Cc2ccccc21` [CARBAMAZEPINE], the ED50 was 41 mg/kg in the test on Mus musculus [3]; above 100 mg/kg in the test with Mus musculus [4]; 9.8 mg/kg in the test with Mus musculus [5]; 72 mg/kg in the test on Mus musculus [6]; 8.8 mg/kg in the test with Mus musculus [9]; above 100 mg/kg in the test with Mus musculus [10]. The compound also yielded a median effective dose (ED50) in the test on Mus musculus [7] of 50 mg/kg. The Ratio in test [8] is 8.2.
Take `CCCCSc1cccc(N2CCNCC2)n1`: the MTC in the test on Mus musculus [1] was 100 mg/kg. In the test on Mus musculus [2], the minimal effective dose turned out to be 100 mg/kg.
Consider `CCCCCCc1cccc(N2CCNCC2)n1`, for which the ED50 was 22 mg/kg in the test on Mus musculus [3]; above 100 mg/kg in the test on Mus musculus [4]; 7.3 mg/kg in the test with Mus musculus [5]; 46 mg/kg in the test with Mus musculus [6]; 16 mg/kg with Mus musculus [9]; 20 mg/kg in the test with Mus musculus [7]. Besides, the MTC in the test on Mus musculus [1] stood at 100 mg/kg. For the same compound, the minimal effective dose with Mus musculus [2] stood at 10 mg/kg. In [8], the Ratio was 3 and 2.9.
As for `CC(C)(C)c1cccc(N2CCNCC2)n1.Cl`, the MTC in the test on Mus musculus [1] stood at 30 mg/kg. Besides, in the test with Mus musculus [2], the minimal effective dose is above 300 mg/kg.
The like results for `CCCCCc1cccc(N2CCNCC2)n1` were, in that order, 30 mg/kg and 10 mg/kg.
In the test on Mus musculus [1], `CC(C)c1cccc(N2CCNCC2)n1.Cl.Cl` registered an MTC of 30 mg/kg. The minimal effective dose in the test with Mus musculus [2] was above 300 mg/kg.
